SENP1 FRET inh – human SENP1 catalytic domain inhibitors, primary screen, biochemical, FRET, uHTS; Sentrin-specific protease 1 (Homo sapiens), Q9P0U3; recombinant SENP1 catalytic domain, CyPet-SUMO1-YPet FRET cleavage; inhibition, % at 10 µM; actives 0.21% (n = 360,000); AID 624204, 2012;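 active = inhibition at least 30% at 10 µM, raw YFP signal under a set limit, fluorescence ratio 0.5 to 1.5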;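 note: 0% = enzyme with DMSO and 100% = no enzyme wells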
Target sequence (Q9P0U3 419-644 limits assumed): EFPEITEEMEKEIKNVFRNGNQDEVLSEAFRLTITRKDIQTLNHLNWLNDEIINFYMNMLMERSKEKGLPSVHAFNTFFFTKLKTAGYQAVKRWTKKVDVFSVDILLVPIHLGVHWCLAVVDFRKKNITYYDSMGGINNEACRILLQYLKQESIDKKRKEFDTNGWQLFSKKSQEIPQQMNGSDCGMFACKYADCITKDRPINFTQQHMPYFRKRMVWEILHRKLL
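Controls: no-enzyme wells low, DMSO-plus-enzyme wells high control. Test system: human recombinant His6-tagged SENP1 catalytic domain enzyme. Reagent: SFCypet-SUMO1-SFYpet FRET protein substrate, 25 nM final. Doses: one dose per compound, 10 µM, 0.5% DMSO. Detection: FRET, CFP and YFP emission. Timing: 50 min reaction at room temperature.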
MPTP block – mitochondrial permeability transition pore inhibitors, primary screen, biochemical, isolated mouse mitochondria, absorbance. Ca2+ swelling absorbance, 30 min. actives 1.4% (n = 360,000). inhibition, % at 10 µM. AID 602449, 2012;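 active = inhibition of 50% or more, scaled per plate between neutral and stimulator controls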;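 note: 0% = DMSO wells given calcium and 100% = 1 mM EGTA wells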
EBI2 block – EBI2 receptor antagonists, beta-arrestin recruitment, primary screen, cell-based, luminescence, 7a,25-OHC stimulation, uHTS | inhibition, % at 5 µM | G-protein coupled receptor 183 (Homo sapiens), P32249 | 7a,25-OHC stimulated | actives 0.81% (n = 360,000); in the data active = inhibition above about 38%;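 note: enzyme fragment complementation signal reports receptor beta-arrestin coupling in cells; 0% = agonist plus DMSO wells and 100% = wells without agonist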
Target sequence (P32249 whole entry, looked up, the tested form may be a part): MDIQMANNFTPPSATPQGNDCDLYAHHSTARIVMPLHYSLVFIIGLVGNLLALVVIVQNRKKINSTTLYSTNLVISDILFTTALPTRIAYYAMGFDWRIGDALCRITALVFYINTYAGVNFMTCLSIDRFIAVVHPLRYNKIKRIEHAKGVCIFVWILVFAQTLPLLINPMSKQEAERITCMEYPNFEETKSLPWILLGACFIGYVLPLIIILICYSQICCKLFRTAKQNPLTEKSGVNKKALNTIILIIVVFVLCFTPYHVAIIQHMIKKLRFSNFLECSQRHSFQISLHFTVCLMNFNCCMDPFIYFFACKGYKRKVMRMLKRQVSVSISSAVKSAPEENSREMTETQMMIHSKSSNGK
NR3A LBD binder – binders of NR3A ligand-binding domain, primary screen, biophysical, differential scanning fluorimetry, uHTS; Glutamate receptor ionotropic, NMDA 3A (GRIN3A) ligand-binding domain; NR3A LBD differential scanning fluorimetry, Tm shift; 0% = protein alone, 100% = glycine-bound protein; Tm shift relative to glycine control, % at 25 µM; actives 2.5% (n = 340,000); AID 1259313, 2017;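 active = melting temperature shift of at least 10% of the positive control shift, at one fixed dose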
SENP1 conf – human SENP1 catalytic domain inhibitors, confirmation, biochemical, FRET endpoint, single concentration | shares compounds with SENP1 FRET inh | recombinant SENP1, CyPet-SUMO1-YPet FRET cleavage | inhibition, % at 10 µM | actives 34% (n = 520) | AID 651678, 2012; in the data active = inhibition mostly above about 35%, no sharp cut-off; inactive = mostly below about 32%;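 note: 0% = enzyme with DMSO and 100% = no enzyme control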
SENP1 kin conf – human SENP1 catalytic domain inhibitors, confirmation, biochemical, kinetic FRET, single concentration | shares compounds with SENP1 FRET inh | recombinant SENP1, CyPet-SUMO1-YPet FRET kinetic cleavage | inhibition, % at 10 µM | actives 26% (n = 520) | AID 651690, 2012; in the data active = inhibition mostly above about 32%, no sharp cut-off; inactive = mostly below about 29%;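 note: 0% = DMSO with enzyme and 100% = no enzyme substrate only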
* hit, by the source's call; . = no result given. Only some compounds are listed: those with a hit (about 4.4% of all), similar ones and a draw of the others.

SMILES	SENP1 FRET inh	MPTP block	EBI2 block	NR3A LBD binder	SENP1 conf	SENP1 kin conf
COc1ccc(-n2c(Cc3cccn3C)nnc2SCC(=O)Nc2cccc(OC)c2)cc1	-3.0	-2.2	32.1	-1.4	.	.
c1ccc(CSc2cc3ccccc3[nH]2)cc1	-3.8	6.4	10.2	-7.2	.	.
O=C(COC(=O)Cn1cnc2ccccc21)Nc1ccc(F)c(F)c1	4.2	-0.6	2.1	-10.2	.	.
CCc1nnc(NC(=O)CN2C(=O)NC3(CC(C)CC(C)(C)C3)C2=O)s1 (centres undefined)	-3.9	-1.2	-2.2	3.3	.	.
CCOc1ccc(NC(=O)/C=C/c2ccccc2)c([N+](=O)[O-])c1	37.1*	0.8	8.0	15.5*	14.8	10.3
CCOc1ccc(Cn2c3ccc(OC)cc3c3nc4ccccc4nc32)cc1OC	41.8*	0.5	28.3	1.9	67.9*	48.4*
COC(=O)CSc1nc2cc(OC)ccc2cc1C#N	37.4*	0.0	12.4	-0.3	16.4	3.0
CCSc1ncc(Cl)c(C(=O)Nc2sc3c(c2C(=O)NCc2cccnc2)CCCC3)n1	40.6*	3.4	32.7	-5.7	61.9*	43.7*
CN(C)CCN1C(=O)C(O)=C(C(=O)c2cc3ccccc3o2)C1c1ccc(N(C)C)cc1 (centres undefined)	30.8*	0.1	-2.0	0.1	7.8	-4.7
Cc1ccc(-c2nc3ncccn3c2NC2CCCCC2)o1	63.1*	1.1	-0.3	-0.3	54.0*	36.0
CCOC(=O)C1=C(Nc2ccccc2)CC(C)(O)C(C(=O)OCC)C1c1ccccc1 (centres undefined)	0.9	0.1	-8.3	2.9	.	.
Cc1cc(-c2ccccc2)nc(=O)[nH]1	35.0*	0.3	-5.4	0.6	1.4	12.9
Cc1ccc(C(=O)N/N=C/c2ccc(-c3cccc(Cl)c3)o2)cn1	0.1	0.2	4.4	0.0	.	.
Clc1cc2c(nn1)Nc1ccccc1S2	31.4*	5.8	-5.3	1.9	14.8	12.1
CCOC(=O)c1nn(-c2ccc3ccccc3c2)cc1O	-0.6	0.3	16.9	-6.5	.	.
Cc1nc2ccccc2nc1N1CCCCC1	3.2	-0.6	-4.4	1.5	.	.
CCOC(=O)NC(NC(=S)Nc1ccc(OC)cc1)C(Cl)(Cl)Cl (centres undefined)	1.9	7.6	-7.7	-1.3	.	.
Cc1ccc2nc(-c3ccc(SCC(=O)Nc4nc(C)cs4)nc3)[nH]c2c1	-3.1	4.0	10.7	9.7	.	.
CCCN(CC1CC1)C(=O)COC(=O)c1[nH]c(C)c(C(=O)OCC)c1C	-1.2	-1.6	-10.2	4.9	.	.
O=C(NCC1CCCO1)c1ccc(COc2ccccc2)cc1 (centres undefined)	1.7	-0.3	-11.8	0.1	.	.
Nc1ccc2oc(=O)c(-c3ccccc3)cc2c1	67.9*	0.5	4.9	1.8	17.1	16.5
N/C(Cc1ccc([N+](=O)[O-])cc1)=N\OC(=O)c1cccc(Br)c1	3.4	0.8	-1.9	-14.6	.	.
COc1cc(NC2=Nc3cccc4cccc2c34)cc(OC)c1OC	68.2*	-1.1	7.4	-2.1	39.0*	21.8
COc1ccc(NC2=Nc3cccc4cccc2c34)cc1OC	69.7*	0.4	1.5	-15.9	29.4	11.7
Cc1ccc(NC(=O)C(=O)NCCCN2CCCC2=O)c(C)c1	0.5	0.0	-0.2	-0.1	.	.
SMILES	SENP1 FRET inh	MPTP block	EBI2 block	NR3A LBD binder	SENP1 conf	SENP1 kin conf
COc1ccc(O)c(/C=N/n2c(-c3ccco3)csc2=Nc2cccnc2)c1	41.7*	2.9	8.3	-2.8	29.1*	18.6
COc1ccc(-c2ccc3c(c2)S(=O)(=O)c2cccc(C(=O)NCCOc4ccccc4Cl)c2C3=O)cc1OC	29.0*	0.1	6.9	-4.7	14.4	15.9
CCC1CCCCN1CCCNC(=O)Cn1cnc2sc(C)c(S(=O)(=O)N3CC(C)CC(C)C3)c2c1=O (centres undefined)	-26.6	-1.3	5.6	0.4	.	.
CCCn1c(-c2ccc[nH]c2=O)nc2cc(C)c(C)cc21	-23.4	0.1	-1.7	1.1	.	.
CC(C)CCN(C(=O)C1=COCCO1)c1c(N)n(Cc2ccccc2)c(=O)[nH]c1=O	33.7*	-0.3	7.5	-0.6	9.3	6.0
Cc1nc2ccc(NS(=O)(=O)c3ccc(F)cc3F)cc2s1	57.8*	2.9	-8.1	-0.9	37.3*	28.9
CCOc1ccc(N2C(=O)C(Cl)=C(Nc3ccccc3O)C2=O)cc1	36.2*	8.3	-0.8	-8.1	27.5	13.8
Cc1ccc(NC(=O)Nn2cnnc2)cc1Cl	2.8	-0.9	-13.3	0.1	.	.
COc1ccc2c(c1)c1nc3ccccc3nc1n2Cc1ccc(OC)c(OC)c1	38.6*	-0.9	24.8	2.9	62.8*	52.0*
CCCCc1ccc(NC(=O)Nc2cccnc2)cc1	-0.9	38.1	-3.6	5.2	.	.
Cn1cc(C(CO)Cc2ccccc2)c2ccccc21 (centres undefined)	-1.1	-0.3	-6.3	3.9	.	.
Cc1cc(C(=O)N/N=C/c2cccnc2)cs1	2.0	0.5	-22.6	-2.8	.	.
CC(C)C(=O)Nc1ccc(N2CCN(C(=O)c3cccs3)CC2)cc1	2.6	-0.5	1.3	1.1	.	.
CC1Cc2cc(S(=O)(=O)NCc3ccccc3)ccc2N1C(=O)C1CC1 (centres undefined)	-2.3	11.5	-5.6	-1.4	.	.
O=C(Nc1ccccc1)c1ccccc1OCc1cccc([N+](=O)[O-])c1	2.4	2.6	-7.9	-12.1	.	.
CC1=C(C(N)=O)S(=O)(=O)c2ccccc21	47.0*	0.2	1.4	1.6	47.2*	37.1
O=[N+]([O-])c1ccc(Oc2cccc3cccnc23)c([N+](=O)[O-])c1	76.2*	-1.0	21.1	3.3	24.7	15.7
C(=C\c1ccccc1)/CN1CCN(C(c2ccnc3ccccc23)c2nnnn2-c2ccc3c(c2)OCCO3)CC1 (centres undefined)	-1.5	1.7	22.0	.	.	.
Cc1ccc(-c2nc3ncccn3c2Nc2ccc3c(c2)OCCO3)o1	53.1*	2.2	6.0	-1.3	18.8	13.8

From PubChem BioAssay
